Measurements: ChEMBL document CHEMBL1138093, “C-(4,5,6-trimethoxyindan-1-yl)methanamine: a mescaline analogue designed using a homology model of the 5-HT2A receptor” (J Med Chem, 2006)

Assays:
[1] = biological target: T1, 5-hydroxytryptamine receptor 2A (Rattus norvegicus, UniProt P14842); experiment: (§1) Activity at rat 5HT2A receptor assessed as 5-HT-stimulated IP3 accumulation; assay type: functional
How it was run: (§2)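 Rat 5-HT2A-expressing stable cell line, seeded and assayed at 70% confluence. Cells were labeled 18-20 h with [3H]myoinositol at 1.0 µCi/mL, then pretreated 15 min with 10 µM pargyline/10 mM LiCl. Drug exposure was 30 min at 37 °C under 5% CO2. The assay was stopped with 10 mM formic acid, and [3H]inositol phosphates were isolated on Dowex-1 columns.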

[2] = biological target: 5-hydroxytryptamine receptor 2A (Rattus norvegicus) (UniProt P14842); experiment: as §1; assay type: functional; how it was run: as §2
Chain of 5-hydroxytryptamine receptor 2A (Rattus norvegicus) (P14842 whole entry): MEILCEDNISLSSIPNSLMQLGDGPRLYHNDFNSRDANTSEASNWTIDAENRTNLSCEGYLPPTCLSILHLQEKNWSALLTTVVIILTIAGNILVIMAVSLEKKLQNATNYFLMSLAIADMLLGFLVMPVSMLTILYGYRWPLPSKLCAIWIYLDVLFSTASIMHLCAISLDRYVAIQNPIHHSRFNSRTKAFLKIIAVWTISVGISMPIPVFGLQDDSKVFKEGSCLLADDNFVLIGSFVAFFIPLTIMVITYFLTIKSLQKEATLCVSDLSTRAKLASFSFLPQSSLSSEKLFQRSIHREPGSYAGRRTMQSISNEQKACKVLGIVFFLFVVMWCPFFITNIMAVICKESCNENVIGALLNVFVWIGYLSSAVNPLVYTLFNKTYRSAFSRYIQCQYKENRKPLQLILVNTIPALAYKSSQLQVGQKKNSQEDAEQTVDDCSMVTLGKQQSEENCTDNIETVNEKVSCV

[3] = biological target: T1, 5-hydroxytryptamine receptor 2A; experiment: Displacement of [125I]DOI from rat 5HT2A receptor
How it was run: (§3)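 Stably transfected cells expressing rat 5-HT2A or 5-HT2C were serum-starved 5 h and pelleted. Binding used 50 mM Tris, 0.5 mM EDTA, 10 mM MgCl2, pH 7.4, incubated 60 min at 25 °C. Bound was separated by filtration onto PEI-soaked GF/B filters, then scintillation counting. Values came from competition curves.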

Rattus norvegicus = species on record: Rattus norvegicus; experiment: Hallucinogenic activity in rat; assay type: functional; conditions: for ED50: Rattus norvegicus
How it was run: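 Rats were trained to discriminate saline from LSD tartrate (186 nmol/kg ip). The read-out was presses on the drug lever. […] At least 59% gave partial substitution.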

[4] = biological target: T2, 5-hydroxytryptamine receptor 2C (Rattus norvegicus, UniProt P08909); experiment: Displacement of [125I]DOI from rat 5HT2C receptor; how it was run: as §3
T2 sequence (P08909 whole entry): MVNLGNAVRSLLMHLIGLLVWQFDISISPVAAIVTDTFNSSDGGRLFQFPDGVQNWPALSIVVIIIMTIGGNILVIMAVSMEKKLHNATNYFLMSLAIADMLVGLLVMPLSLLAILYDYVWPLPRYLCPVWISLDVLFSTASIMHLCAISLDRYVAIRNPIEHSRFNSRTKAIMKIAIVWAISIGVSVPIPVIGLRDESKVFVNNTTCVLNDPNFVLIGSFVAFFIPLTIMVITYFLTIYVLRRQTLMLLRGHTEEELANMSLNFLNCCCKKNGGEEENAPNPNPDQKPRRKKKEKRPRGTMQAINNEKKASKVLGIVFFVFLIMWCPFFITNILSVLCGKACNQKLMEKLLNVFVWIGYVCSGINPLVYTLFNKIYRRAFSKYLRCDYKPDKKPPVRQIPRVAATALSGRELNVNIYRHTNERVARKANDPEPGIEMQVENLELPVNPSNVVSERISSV

T1 sequence (P14842 whole entry): as the sequence (P14842 whole entry) above

Structure (SMILES)	EC50 [1]	Activity [2]	Ki [3]	ED50 (Rattus norvegicus)	ED5 (Rattus norvegicus)	Ki [4]
COc1cc2c(c(OC)c1OC)CC[C@@H]2CN	> 50 µM	59%	1.12 µM			
CCN(CC)C(=O)[C@@H]1C=C2c3cccc4[nH]cc(c34)C[C@H]2N(C)C1 [LYSERGIDE]		20%		0.037 µmol/kg		
COc1cc2c(c(OC)c1OC)CCC2CN (racemic)	6.1 µM	83%	0.13 µM		6.6 µmol/kg	0.06 µM
COc1cc(CCN)cc(OC)c1OC [MESCALINE]	11.3 µM	86%	0.36 µM	34 µmol/kg		0.38 µM
COc1cc2c(c(OC)c1OC)CC[C@H]2CN	3.2 µM	88%	0.069 µM			
